{"source": "ChEMBL document CHEMBL2203287", "about": "“Synthesis and biological evaluation of novel heterocyclic derivatives of combretastatin A-4” (Bioorg Med Chem Lett, 2012)", "key": {"[1]": {"system": "SKv-a", "experiment": "Induction of microtubule depolymerization in human SKv-a cells at 10 '-6 M by confocal microscopy", "format": "cell-based"}, "[2]": {"system": "HaCaT", "experiment": "Antiproliferative activity against human HaCaT cells assessed as cell viability by MTT assay", "format": "functional, cell-based", "procedure,_shortened": "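MTT read-out of metabolic activity, taken as the number of viable cells remaining after 72 h continuous exposure of cultured keratinocytes.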"}, "[3]": {"system": "HaCaT", "experiment": "Induction of microtubule depolymerization in human HaCaT cells at 10 '-6 M by confocal microscopy", "format": "cell-based"}, "[4]": {"experiment": "Inhibition of sheep brain tubulin assembly compound incubated for 10 mins at 37 degC followed by 5 mins incubation at 0 degC by turbidimetry", "parameters": "species or system Ovis aries"}, "[5]": {"system": "HaCaT", "experiment": "Induction of morphological changes in human HaCaT cells assessed as cell rounding at 10 '-6 M by confocal microscopy", "format": "functional, cell-based", "procedure,_shortened": "(§1)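 Cells were fixed and immunostained for beta-tubulin with a monoclonal antibody, then detected with goat anti-mouse FITC secondary. Confocal optical sections were taken at ×63 objective magnification. Vehicle-treated controls were imaged in parallel.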"}, "[6]": {"system": "HaCaT", "experiment": "Induction of morphological changes in human HaCaT cells assessed as loss of radial distribution of structured microtubules at 10 '-6 M by confocal microscopy", "format": "functional, cell-based", "procedure,_shortened": "as §1"}, "[7]": {"system": "SKv-a", "experiment": "Induction of morphological changes in human SKv-a cells assessed as cell rounding at 10 '-6 M by confocal microscopy", "format": "functional, cell-based", "procedure,_shortened": "as §1"}, "[8]": {"experiment": "Induction of morphological changes in human SKv-a cells assessed as loss of radial distribution of structured microtubules at 10 '-6 M by confocal microscopy", "format": "functional, cell-based", "procedure,_shortened": "as §1"}, "[9]": {"system": "HaCaT", "experiment": "Mitotic arrest in human HaCaT cells at 5 uM after 24 hrs using propidium iodide by flow cytometry", "format": "functional, cell-based", "procedure,_shortened": "(§2)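 Exponentially growing cells given 5×10^-6 M for 24 h, with 0.5% DMSO vehicle control. Cells detached with gentle Accutase, then stained in suspension with propidium iodide 0.05 mg/mL in citrate buffer with Nonidet P40 for 1 h at 4 °C. FACS on 20,000 cells for G1/S/G2/M distribution; run in triplicate.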"}, "[10]": {"system": "HaCaT", "experiment": "Induction of morphological changes in human HaCaT cells assessed as cell detachment at 10 '-6 M by confocal microscopy", "format": "functional, cell-based", "procedure,_shortened": "as §1"}, "[11]": {"system": "SKv-a", "experiment": "Mitotic arrest in human SKv-a cells at 5 uM after 24 hrs using propidium iodide by flow cytometry", "format": "functional, cell-based", "procedure,_shortened": "as §2"}, "[12]": {"system": "SKv-a", "experiment": "Induction of morphological changes in human SKv-a cells assessed as cell detachment at 10 '-6 M by confocal microscopy", "format": "functional, cell-based", "procedure,_shortened": "as §1"}, "[13]": {"species": "Ovis aries", "experiment": "Inhibition of sheep brain tubulin assembly at 32 uM incubated for 10 mins at 37 degC followed by 5 mins incubation at 0 degC by turbidimetry"}}, "note": "The source made the active and inactive calls. The rule behind the calls is not given here."}
{"smiles": "COc1ccc(/C=C\\c2cc(OC)c(OC)c(OC)c2)cc1O", "note": "[COMBRETASTATIN A4]", "values": [{"measurement": "Activity", "setting": "[1]", "value": "Active"}, {"measurement": "IC50", "setting": "[2]", "value": 1, "unit": "nM"}, {"measurement": "Activity", "setting": "[3]", "value": "Active"}]}
{"smiles": "COc1cc(/C=C\\c2cc3ccccc3o2)cc(OC)c1OC", "values": [{"measurement": "IC50", "setting": "[4]", "value": 9600, "unit": "nM"}]}
{"smiles": "COc1cc(/C=C\\c2cc3ccccc3[nH]2)cc(OC)c1OC", "values": [{"measurement": "IC50", "setting": "[4]", "value": 21000, "unit": "nM"}]}
{"smiles": "COc1cc(/C=C\\c2cc3ccccc3s2)cc(OC)c1OC", "values": [{"measurement": "Activity", "setting": "[5]", "value": "Active"}, {"measurement": "Activity", "setting": "[6]", "value": "Active"}, {"measurement": "Activity", "setting": "[7]", "value": "Active"}, {"measurement": "Activity", "setting": "[8]", "value": "Active"}, {"measurement": "Activity", "setting": "[9]", "value": "Active"}, {"measurement": "Activity", "setting": "[10]", "value": "Active"}, {"measurement": "Activity", "setting": "[1]", "value": "Active"}, {"measurement": "IC50", "setting": "[2]", "value": 16, "unit": "nM"}, {"measurement": "Activity", "setting": "[3]", "value": "Active"}, {"measurement": "Activity", "setting": "[11]", "value": "Active"}, {"measurement": "Activity", "setting": "[12]", "value": "Active"}, {"measurement": "IC50", "setting": "[4]", "value": 2600, "unit": "nM"}]}
{"smiles": "COc1cc(/C=C/c2cc3ccccc3s2)cc(OC)c1OC", "values": [{"measurement": "Activity", "setting": "[9]", "value": "Active"}, {"measurement": "Activity", "setting": "[1]", "value": "Active"}, {"measurement": "Activity", "setting": "[3]", "value": "Active"}, {"measurement": "Activity", "setting": "[11]", "value": "Active"}, {"measurement": "IC50", "setting": "[4]", "value": 8400, "unit": "nM"}]}
{"smiles": "COc1cc2c(c(OC)c1OC)-c1ccc(OC)c(=O)cc1[C@@H](NC(C)=O)CC2", "note": "[COLCHICINE]", "values": [{"measurement": "Activity", "setting": "[5]", "value": "Active"}, {"measurement": "Activity", "setting": "[6]", "value": "Active"}, {"measurement": "Activity", "setting": "[7]", "value": "Active"}, {"measurement": "Activity", "setting": "[8]", "value": "Active"}, {"measurement": "Activity", "setting": "[10]", "value": "Active"}, {"measurement": "Activity", "setting": "[1]", "value": "Active"}, {"measurement": "IC50", "setting": "[2]", "value": 12, "unit": "nM"}, {"measurement": "Activity", "setting": "[3]", "value": "Active"}, {"measurement": "Activity", "setting": "[12]", "value": "Active"}]}
{"smiles": "COc1cc(/C=C/c2cc3ccccc3o2)cc(OC)c1OC", "values": [{"measurement": "inhibition", "setting": "[13]", "value": 23, "unit": "%"}]}
{"smiles": "COc1cc([C@@H]2c3cc4c(cc3C[C@H]3COC(=O)[C@@H]32)OCO4)cc(OC)c1OC", "note": "[DESOXYPODOPHYLLOTOXIN]", "values": [{"measurement": "IC50", "setting": "[4]", "value": 1700, "unit": "nM"}]}
